Key:
Homo sapiens = species on record: Homo sapiens; assay: Selectivity ratio of IC50 for human C-terminal 6-His-tagged KLKB1 (G20 to A638 residues) expressed in mouse NS0 cells to IC50 for human recombinant 6His-Q-FLAG-tagged KLK5 expressed in baculovirus infected Sf9 insect cells
Coagulation factor X = Coagulation factor X (Homo sapiens, UniProt P00742); assay: Inhibition of recombinant human C-terminal 10-His-tagged factor Xa (L24 to K488 residues) expressed in baculovirus infected Sf21 insect cells using Mca-RPKPVE-Nval-WRK(Dnp)-NH2 as substrate incubated for 40 mins by FLINT assay
Kallikrein-1 [1] = target: T1, Kallikrein-1 (Homo sapiens, UniProt P06870); assay: Inhibition of human recombinant N-terminal His-tagged and enterokinase cleavage site-fused KLK1 (19 to 262 residues) expressed in baculovirus infected Sf9 insect cells using R110 labelled GSK3162232A as substrate measured at 30 secs interval for 5 mins by FLINT assay
[2] = target: T2, Suppressor of tumorigenicity 14 protein (Homo sapiens, UniProt Q9Y5Y6); assay: Inhibition of recombinant human N-terminal Met and 6-His-tagged matriptase (G596 to V855 residues) expressed in Escherichia coli using Boc-QAR-AMC as substrate incubated for 40 mins by FLINT assay
T2 sequence (Q9Y5Y6 whole entry): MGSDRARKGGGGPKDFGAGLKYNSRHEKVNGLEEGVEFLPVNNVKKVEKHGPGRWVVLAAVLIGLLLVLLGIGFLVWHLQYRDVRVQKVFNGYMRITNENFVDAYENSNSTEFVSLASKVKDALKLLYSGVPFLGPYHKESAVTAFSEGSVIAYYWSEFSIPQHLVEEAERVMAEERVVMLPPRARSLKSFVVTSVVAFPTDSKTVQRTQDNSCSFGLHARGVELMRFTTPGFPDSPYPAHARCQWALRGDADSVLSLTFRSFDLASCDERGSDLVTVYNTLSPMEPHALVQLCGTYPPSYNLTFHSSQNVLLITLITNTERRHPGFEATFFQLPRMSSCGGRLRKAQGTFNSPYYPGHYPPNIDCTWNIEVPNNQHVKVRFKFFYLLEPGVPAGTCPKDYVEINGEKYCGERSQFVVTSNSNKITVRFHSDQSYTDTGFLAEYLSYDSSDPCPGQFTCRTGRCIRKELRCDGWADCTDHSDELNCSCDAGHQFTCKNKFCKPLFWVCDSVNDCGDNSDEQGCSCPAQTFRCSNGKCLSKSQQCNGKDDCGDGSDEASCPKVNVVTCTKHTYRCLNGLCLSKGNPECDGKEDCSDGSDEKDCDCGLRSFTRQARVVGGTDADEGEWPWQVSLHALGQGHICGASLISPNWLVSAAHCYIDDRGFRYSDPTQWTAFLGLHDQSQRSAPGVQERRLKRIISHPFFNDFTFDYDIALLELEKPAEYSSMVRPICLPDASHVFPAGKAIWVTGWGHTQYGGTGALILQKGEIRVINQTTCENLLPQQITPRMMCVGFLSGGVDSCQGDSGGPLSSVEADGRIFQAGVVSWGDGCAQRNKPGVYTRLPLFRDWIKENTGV

Kallikrein-14 = target: T3, Kallikrein-14 (Homo sapiens, UniProt Q9P0G3); assay: Inhibition of recombinant human C-terminal 10-His-tagged KLK14 (Q19 to M248 residues) expressed in mouse NS0 cells using BOC-VPR-AMC as substrate incubated for 40 mins by FLINT assay
T3 sequence (Q9P0G3 whole entry): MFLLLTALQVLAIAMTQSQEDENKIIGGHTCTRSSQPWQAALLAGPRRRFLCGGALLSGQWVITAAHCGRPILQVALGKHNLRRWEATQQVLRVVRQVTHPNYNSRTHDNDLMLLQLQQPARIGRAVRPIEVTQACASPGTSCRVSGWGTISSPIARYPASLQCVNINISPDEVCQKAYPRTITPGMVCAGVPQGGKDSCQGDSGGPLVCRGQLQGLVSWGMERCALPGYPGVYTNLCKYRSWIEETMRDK

[3] = Dissociation constant, borocycle pKa of the compound; assay type: physicochemical
Kallikrein-5 [4] = target: T4, Kallikrein-5 (Homo sapiens, UniProt Q9Y337); assay: Inhibition of human recombinant 6His-Q-FLAG-tagged KLK5 expressed in baculovirus infected Sf9 insect cells using (Tos-Gly-Pro-Arg)2[R110].2TFA as substrate measured at 30 secs interval for 5 mins using 1 x 10'10M enzyme by FLINT assay
T4 sequence (Q9Y337 whole entry): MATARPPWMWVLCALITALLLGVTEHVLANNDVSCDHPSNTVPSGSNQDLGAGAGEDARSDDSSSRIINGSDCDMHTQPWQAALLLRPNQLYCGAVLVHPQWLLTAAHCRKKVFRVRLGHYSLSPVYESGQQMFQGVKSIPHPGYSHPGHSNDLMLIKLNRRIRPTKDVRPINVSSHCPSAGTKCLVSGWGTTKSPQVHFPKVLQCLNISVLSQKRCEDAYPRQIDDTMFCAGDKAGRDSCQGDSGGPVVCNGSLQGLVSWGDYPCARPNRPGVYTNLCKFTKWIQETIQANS

Kallikrein-8 = target: T5, Kallikrein-8 (Homo sapiens, UniProt O60259); assay: Inhibition of recombinant human C-terminal 10-His-tagged KLK8 (Gln29 to Gly260 residues) expressed in mouse NS0 cells using BOC-VPR-AMC as substrate incubated for 40 mins by FLINT assay
T5 sequence (O60259 whole entry): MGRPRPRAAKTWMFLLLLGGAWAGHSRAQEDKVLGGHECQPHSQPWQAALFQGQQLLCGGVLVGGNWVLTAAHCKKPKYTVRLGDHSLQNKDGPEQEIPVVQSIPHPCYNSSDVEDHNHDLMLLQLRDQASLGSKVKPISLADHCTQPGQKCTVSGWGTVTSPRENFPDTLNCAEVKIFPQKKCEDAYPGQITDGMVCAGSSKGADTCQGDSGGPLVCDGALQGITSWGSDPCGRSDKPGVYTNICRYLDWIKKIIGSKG

Kallikrein-7 = Kallikrein-7 (Homo sapiens, UniProt P49862); assay: Inhibition of recombinant human C-terminal 10-His-tagged KLK7 (Glu23 to His252 residues) expressed in mouse NS0 cells using 5-FAM-E-A-L-Y-L-V-S-G-C(5-TAMRA) as substrate incubated for 40 mins by FLINT assay
Kallikrein-5 [5] = target: T4, Kallikrein-5; assay: Inhibition of human recombinant 6His-Q-FLAG-tagged KLK5 expressed in baculovirus infected Sf9 insect cells using (Tos-Gly-Pro-Arg)2[R110].2TFA as substrate measured at 30 secs interval for 5 mins by FLINT assay
Outline: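 Standard KLK5 assay format. Its theoretical tight-binding limit corresponds to pIC50 8.4.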

Plasma kallikrein = Plasma kallikrein (Homo sapiens, UniProt P03952); assay: Inhibition of human C-terminal 6-His-tagged KLKB1 (G20-A638 residues) expressed in mouse NS0 cells using PFR-AMC as substrate incubated for 40 mins by FLINT assay
Prothrombin = Prothrombin (Homo sapiens, UniProt P00734); assay: Inhibition of human recombinant C-terminal 10-His-tagged thrombin (M1 to E622 residues) expressed in mouse NS0 cells using BOC-VPR-AMC as substrate incubated for 40 mins by FLINT assay
[6] = target: Urokinase-type plasminogen activator (Homo sapiens, UniProt P00749); assay: Inhibition of recombinant human C-terminal 10-His-tagged urokinase (M1 to L431 residues) expressed in mouse NS0 cells using Z-GGR-AMC as substrate incubated for 40 mins by FLINT assay
Neutrophil elastase = target: T6, Neutrophil elastase (Homo sapiens, UniProt P08246); assay: Inhibition of human neutrophil elastase using MeOSuc-AAPV-AMC as substrate incubated for 40 mins by FLINT assay
T6 sequence (P08246 whole entry): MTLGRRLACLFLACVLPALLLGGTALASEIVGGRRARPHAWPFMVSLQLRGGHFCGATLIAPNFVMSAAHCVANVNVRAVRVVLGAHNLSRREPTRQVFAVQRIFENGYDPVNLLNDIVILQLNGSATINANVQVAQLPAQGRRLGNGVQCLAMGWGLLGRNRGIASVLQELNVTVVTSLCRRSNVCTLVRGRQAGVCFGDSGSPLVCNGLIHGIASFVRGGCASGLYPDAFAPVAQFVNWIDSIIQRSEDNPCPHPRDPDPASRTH

Kallikrein-1 [7] = target: T1, Kallikrein-1; assay: Inhibition of human recombinant N-terminal His-tagged and enterokinase cleavage site-fused KLK1 (19 to 262 residues) expressed in baculovirus infected Sf9 insect cells at 10 uM using R110 labelled GSK3162232A as substrate measured at 30 secs interval for 5 mins by FLINT assay relative to control

| SMILES | Ratio IC50 (Homo sapiens) | IC50 (Coagulation factor X) [µM] | IC50 (Kallikrein-1 [1]) [µM] | IC50 [2] [µM] | IC50 (Kallikrein-14) [µM] | pKa [3] | IC50 (Kallikrein-5 [4]) [µM] | IC50 (Kallikrein-8) [µM] | IC50 (Kallikrein-7) [µM] | IC50 (Kallikrein-5 [5]) [µM] | IC50 (Plasma kallikrein) [µM] | IC50 (Prothrombin) [µM] | IC50 [6] [µM] | IC50 (Neutrophil elastase) [µM] | inhibition (Kallikrein-1 [7]) [%] |
| --- | --- | --- | --- | --- | --- | --- | --- | --- | --- | --- | --- | --- | --- | --- | --- |
| N=C(N)c1ccc(C2Cc3ccc(F)cc3B(O)O2)cc1OCc1cccnc1 (racemic) | 10 | 63.1 | 3.98 | 10 | 0.316 | 4.66 | 0.00794 | 0.316 | > 100 | 0.00631 | 0.0794 | 10 | > 100 | 31.6 | – |
| Cc1ccc2c(c1)C(Cc1ccc(C(=N)N)c(OCc3cccnc3)c1)OB2O (racemic) | 10 | 31.6 | > 10 | 25.1 | 25.1 | 4.73 | 0.00794 | 10 | > 100 | 0.02 | 0.794 | 6.31 | > 100 | 25.1 | 10 |
| N=C(N)c1ccc(COc2ccc3c(c2)B(O)OC3)cc1 | – | – | 39.8 | – | – | – | – | – | – | 39.8 | – | – | – | – | – |
| N=C(N)c1ccc(C2Cc3ccccc3B(O)O2)cc1OCc1ccccc1Cl (racemic) | 10 | 10 | 0.631 | 7.94 | 1.58 | – | 0.00794 | 0.251 | 39.8 | 0.01 | 0.0501 | 3.16 | 50.1 | 6.31 | – |
| N=C(N)c1ccc(Oc2ccc3c(c2)B(O)OC3)cc1 | – | – | 25.1 | – | – | – | – | – | – | 50.1 | – | – | – | – | – |
| N=C(N)c1cccc(COc2ccc3c(c2)B(O)OC3)c1 | – | – | 158 | – | – | – | – | – | – | 12.6 | – | – | – | – | – |
| N=C(N)c1ccc(COc2ccc3c(c2)COB3O)cc1 | – | – | 158 | – | – | – | – | – | – | 6.31 | – | – | – | – | – |
| N=C(N)c1ccc(CC2OB(O)c3cc(F)ccc32)cc1OCc1cccnc1 (racemic) | 10 | 5.01 | 0.316 to 3.98 | 63.1 | 12.6 | 4.77 | 0.00158 | 7.94 | > 100 | 0.0126 | 0.794 | 2 | 79.4 | 1.58 | – |
| N=C(N)c1ccc(C2Cc3ccccc3B(O)O2)cc1OCc1cccc(Cl)c1 (racemic) | 10 | 2 | 1.58 | 0.0126 | 0.251 | – | 0.00501 | 0.1 | 39.8 | 0.00794 | 0.00501 | 0.398 | 0.0631 | 15.8 | – |
| N=C(N)c1ccc(NCC2Cc3ccccc3B(O)O2)cc1 (racemic) | – | – | > 10 | – | – | – | – | – | – | 1.58 | – | – | – | – | 35 |
| N=C(N)c1ccc(C2OB(O)c3ccccc32)cc1 (racemic) | – | – | 79.4 | – | – | – | – | – | – | 398 | – | – | – | – | – |
| N=C(N)c1ccc(COc2cccc3c2B(O)OC3)cc1 | – | – | 501 | – | – | – | – | – | – | 31.6 | – | – | – | – | – |
| N=C(N)c1ccc(OCc2ccc3c(c2)B(O)OC3)cc1 | – | – | 10 | – | – | – | – | – | – | 6.31 | – | – | – | – | – |
| N=C(N)c1ccc(C2Cc3cc(Cl)c(F)cc3B(O)O2)cc1OCc1cccnc1 (racemic) | – | 5.01 | 3.98 to 6.31 | 15.8 | 0.2 | 4.26 | 0.00126 | 0.251 | > 100 | – | 0.2 | 2 | 79.4 | 1.26 | – |
| N=C(N)c1cccc(C2Cc3ccccc3B(O)O2)c1 (racemic) | – | – | 0.501 | – | – | – | – | – | – | 3.98 | – | – | – | – | – |
| N=C(N)c1ccc(C2CCCB(O)O2)cc1 (racemic) | – | – | 63.1 | – | – | – | – | – | – | 39.8 | – | – | – | – | – |
| N=C(N)c1ccc(CNc2cccc3c2B(O)OC3)cc1 | – | – | 7.94 | – | – | – | – | – | – | 200 | – | – | – | – | – |
| Cc1cccc2c1B(O)OC(c1ccc(C(=N)N)c(OCc3cccnc3)c1)C2 (racemic) | 10 | 50.1 | > 10 | 1.26 | 0.398 | – | 0.0251 | 1.58 | > 100 | 0.0251 | 0.0794 | 3.16 | 5.01 | 0.794 | 27 |
| N=C(N)c1ccc(C2Cc3ccc(C(F)(F)F)cc3B(O)O2)cc1OCc1cccnc1 (racemic) | – | 1.58 | 0.398 | 2 | 0.126 | 4.54 | 0.000501 | 0.0251 | 39.8 | – | 0.01 | 3.98 | 12.6 | > 100 | – |

From ChEMBL document CHEMBL4396973, “Design and development of a series of borocycles as selective, covalent kallikrein 5 inhibitors” (Bioorg Med Chem Lett, 2019)
